Measured values taken from ChEMBL document CHEMBL4400560, “Discovery and optimization of novel piperazines as potent inhibitors of fatty acid synthase (FASN)” (Bioorg Med Chem Lett, 2019).
Values after ≈ are worked out from the molar mass of the structure shown.

How the values were obtained:
[1] = Stability in mouse liver microsomes assessed as compound remaining after 30 mins; assay type: ADME, Microsome; conditions: read-out: Stability
Outline: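 Mouse liver microsomes, 30-min incubation. Result expressed as percent of parent remaining.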

Fatty acid synthase [2] = biological target: T1, Fatty acid synthase (Homo sapiens, UniProt P49327); test: Inhibition of full length recombinant human FASN using acetyl-CoA/malonyl-CoA as substrate preincubated for 60 mins followed by substrate addition and measured after 90 mins in presence of NADPH
T1 sequence (P49327 whole entry): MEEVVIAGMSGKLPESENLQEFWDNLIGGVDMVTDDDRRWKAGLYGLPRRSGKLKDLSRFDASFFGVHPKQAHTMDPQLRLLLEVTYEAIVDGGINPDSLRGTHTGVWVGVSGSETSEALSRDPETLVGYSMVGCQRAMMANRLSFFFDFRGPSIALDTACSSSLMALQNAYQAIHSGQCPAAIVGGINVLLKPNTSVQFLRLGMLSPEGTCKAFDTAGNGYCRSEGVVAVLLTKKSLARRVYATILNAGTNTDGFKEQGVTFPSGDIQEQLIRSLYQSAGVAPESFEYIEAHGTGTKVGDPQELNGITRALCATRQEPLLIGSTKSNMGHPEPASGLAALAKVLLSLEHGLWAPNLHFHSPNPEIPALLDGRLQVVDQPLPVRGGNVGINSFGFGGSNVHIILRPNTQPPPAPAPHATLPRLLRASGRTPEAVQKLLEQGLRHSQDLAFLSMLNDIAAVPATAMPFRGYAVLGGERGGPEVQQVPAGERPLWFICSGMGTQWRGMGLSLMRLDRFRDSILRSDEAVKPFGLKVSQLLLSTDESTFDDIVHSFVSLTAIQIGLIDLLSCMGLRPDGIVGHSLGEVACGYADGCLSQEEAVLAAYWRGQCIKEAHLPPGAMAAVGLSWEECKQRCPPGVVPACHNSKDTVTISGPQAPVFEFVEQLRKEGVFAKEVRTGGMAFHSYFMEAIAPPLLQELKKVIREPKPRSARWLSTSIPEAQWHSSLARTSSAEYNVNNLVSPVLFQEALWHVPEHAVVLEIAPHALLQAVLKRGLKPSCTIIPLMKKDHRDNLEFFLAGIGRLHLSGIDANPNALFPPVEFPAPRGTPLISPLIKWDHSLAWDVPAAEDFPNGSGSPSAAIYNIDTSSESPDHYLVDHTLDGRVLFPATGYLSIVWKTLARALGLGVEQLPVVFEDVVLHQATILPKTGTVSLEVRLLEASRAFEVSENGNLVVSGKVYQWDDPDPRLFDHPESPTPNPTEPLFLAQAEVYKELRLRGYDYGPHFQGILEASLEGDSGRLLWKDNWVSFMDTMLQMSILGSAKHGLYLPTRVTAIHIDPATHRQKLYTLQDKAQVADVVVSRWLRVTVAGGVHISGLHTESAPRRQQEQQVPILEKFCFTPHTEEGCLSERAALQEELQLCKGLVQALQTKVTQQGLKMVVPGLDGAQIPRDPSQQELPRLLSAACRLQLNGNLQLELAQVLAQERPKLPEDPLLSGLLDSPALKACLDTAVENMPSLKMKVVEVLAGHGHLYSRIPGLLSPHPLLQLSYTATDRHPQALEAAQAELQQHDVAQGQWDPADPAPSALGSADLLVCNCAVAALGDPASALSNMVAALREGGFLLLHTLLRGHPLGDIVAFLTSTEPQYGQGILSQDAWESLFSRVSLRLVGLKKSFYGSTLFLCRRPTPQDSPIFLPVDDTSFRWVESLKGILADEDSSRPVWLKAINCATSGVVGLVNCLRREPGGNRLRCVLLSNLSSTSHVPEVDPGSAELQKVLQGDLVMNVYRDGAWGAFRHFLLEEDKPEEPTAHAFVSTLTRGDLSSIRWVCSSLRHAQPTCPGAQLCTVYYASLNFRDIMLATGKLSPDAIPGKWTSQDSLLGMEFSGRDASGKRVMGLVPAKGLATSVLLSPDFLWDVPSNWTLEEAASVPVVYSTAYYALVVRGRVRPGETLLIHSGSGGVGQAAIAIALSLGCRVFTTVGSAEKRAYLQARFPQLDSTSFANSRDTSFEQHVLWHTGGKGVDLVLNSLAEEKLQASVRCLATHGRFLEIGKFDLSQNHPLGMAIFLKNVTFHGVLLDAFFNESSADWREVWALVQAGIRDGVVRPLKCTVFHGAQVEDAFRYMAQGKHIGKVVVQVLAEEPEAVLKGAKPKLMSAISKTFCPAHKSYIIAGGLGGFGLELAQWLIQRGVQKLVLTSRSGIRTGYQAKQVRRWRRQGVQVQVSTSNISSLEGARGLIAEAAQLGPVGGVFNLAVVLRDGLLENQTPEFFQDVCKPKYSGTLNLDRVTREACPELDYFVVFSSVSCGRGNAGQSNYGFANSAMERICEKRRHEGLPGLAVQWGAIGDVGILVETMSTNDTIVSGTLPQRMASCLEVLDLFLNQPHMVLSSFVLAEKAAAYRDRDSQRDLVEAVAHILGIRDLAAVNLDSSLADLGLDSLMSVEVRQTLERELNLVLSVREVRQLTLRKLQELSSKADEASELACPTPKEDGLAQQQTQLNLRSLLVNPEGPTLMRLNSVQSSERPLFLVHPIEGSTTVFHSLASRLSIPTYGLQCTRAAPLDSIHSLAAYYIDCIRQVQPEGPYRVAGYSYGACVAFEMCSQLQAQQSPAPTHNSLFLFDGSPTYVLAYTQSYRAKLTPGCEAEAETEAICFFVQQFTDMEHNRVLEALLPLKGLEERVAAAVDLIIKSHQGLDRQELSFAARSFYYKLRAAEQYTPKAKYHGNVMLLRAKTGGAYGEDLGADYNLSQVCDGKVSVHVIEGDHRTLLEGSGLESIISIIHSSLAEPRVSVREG
Outline: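 Full-length recombinant human FASN. CoA released is detected as a fluorescent conjugate with the coumarin maleimide CPM. IC50 is the mean of at least two separate runs.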

Fatty acid synthase [3] = biological target: T1, Fatty acid synthase; test: Inhibition of FASN in human BT474 cells preincubated for 1 hr followed by [14C]-acetate addition and measured after 4 hrs by scintillation counting assay; assay type: cell-based
Outline: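 BT474 breast cancer cells given 14C-acetate, which cellular FASN incorporates via acetyl-CoA into newly made radiolabeled palmitate. IC50 for blocking this incorporation is the mean of at least two separate runs.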

[4] = Kinetic solubility of compound at pH 7.4; assay type: physicochemical; conditions: buffer, read-out: Kinetic_solubility
Outline: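 Kinetic solubility measured at pH 7.4.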

[5] = Inhibition of ketoreductase (unknown origin); set-up: species or system Homo sapiens
[6] = Inhibition of enoyl reductase (unknown origin); set-up: species or system Homo sapiens
[7] = Inhibition of dehydratase (unknown origin); set-up: species or system Homo sapiens
[8] = Inhibition of thioesterase (unknown origin); set-up: species or system Homo sapiens
PC-3 = test: Antiproliferative activity against human PC3 cells after 96 hrs by MTT assay; assay type: functional, cell-based; conditions: PC-3, 96 h
Outline: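 PC3 prostate cancer cells grown in medium with 10% lipid-reduced serum, a condition in which growth depends on de novo lipogenesis, in the presence of inhibitor. Antiproliferative IC50 reported as the mean of at least two separate runs.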

[9] = Toxicity in Balb/c nude mouse at 5 mg/kg, po administered as single dose; assay type: organism-based; conditions: in vivo
Outline: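 Female Balb/c nude mice observed for acute toxicity after a single oral 5 mg/kg dose.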

[10] = Stability in mouse hepatocytes after 1 hr; assay type: ADME, cell-based, Hepatocyte; conditions: read-out: Stability
[11] = Stability in mouse liver S9 fraction after 1 hr; assay type: ADME, subcellular; conditions: read-out: Stability
[12] = AUC in mouse at mg/kg, po; assay type: ADME, organism-based; set-up: concentration or dose not given beside the values; conditions: in vivo
Outline: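 Mouse oral PK study at 5 mg/kg p.o., with plasma exposure taken as AUC0-8h.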

MV4-11 [13] = test: Antiproliferative activity against human MV4-11 cells after 96 hrs by CellTiter-Glo reagent-based assay; assay type: functional, cell-based; conditions: MV4-11, 96 h
Outline: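 Antiproliferative activity measured in MV-411 cells. IC50 reported as the mean of at least two separate assay runs.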

[14] = Tmax in Balb/c nude mouse at 5 mg/kg, po; assay type: ADME, organism-based; conditions: in vivo
Outline: (§1)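 Female Balb/c nude mice (n=6) dosed orally at 5 mg/kg in PEG400/ethanol (9:1). Exposure measured over 8 h, giving Tmax, Cmax, AUC0-8h and %F.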

[15] = Cmax in Balb/c nude mouse at 5 mg/kg, po; assay type: ADME, organism-based; set-up: dose 5 mg/kg, route oral; conditions: in vivo; outline: as §1
[16] = AUC (0 to 8 hrs) in Balb/c nude mouse at 5 mg/kg, po; assay type: ADME, organism-based; set-up: time < 8 hr, dose 5 mg/kg, route oral; conditions: in vivo; outline: as §1
[17] = Oral bioavailability in Balb/c nude mouse at 5 mg/kg; assay type: ADME, organism-based; conditions: in vivo; outline: as §1
[18] = Tmax in Sprague-Dawley rat at 5 mg/kg, po; assay type: ADME, organism-based; conditions: in vivo
Outline: (§2)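 Male Sprague-Dawley rats (n=3) given a single oral 5 mg/kg dose in PEG400/ethanol (9:1). Plasma followed over 24 h to give Tmax, Cmax, AUC0-24h and oral bioavailability (%F).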

[19] = Cmax in Sprague-Dawley rat at 5 mg/kg, po; assay type: ADME, organism-based; set-up: dose 5 mg/kg, route oral; conditions: in vivo; outline: as §2
[20] = AUC (0 to 24 hrs) in Sprague-Dawley rat at 5 mg/kg, po; assay type: ADME, organism-based; set-up: dose 5 mg/kg, time < 24 hr, route oral; conditions: in vivo; outline: as §2
[21] = Oral bioavailability in Sprague-Dawley rat at 5 mg/kg; assay type: ADME, organism-based; conditions: in vivo; outline: as §2
Mus musculus = test: In vivo inhibition of FASN in Harlan nude mouse xenografted with human MV411 cells assessed as increase in malonyl-CoA levels in tumors administered orally twice daily for 16 days and measured 4 hrs post last dose by LC-MS analysis; assay type: functional, organism-based
Outline: (§3)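 Mice carrying subcutaneous MV-411 xenografts were randomized at […] tumor size into four groups (n=4). Groups received vehicle (PEG400/ethanol 9:1 v/v) or 5, 25 or 50 mg/kg twice daily. Tumors were taken 4 h after the last dose for malonyl-CoA measurement by LC-MS (one-way ANOVA vs vehicle). Tumor growth inhibition was assessed vs vehicle after 16 days.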

MV4-11 [22] = test: Antitumor activity against human MV4-11 cells xenografted in Harlan nude mouse assessed as tumor growth inhibition at 25 mg/kg, po administered twice daily for 16 days and measured 4 hrs post last dose; assay type: functional; conditions: MV4-11, po, read-out: TGI; outline: as §3
MV4-11 [23] = test: Antitumor activity against human MV4-11 cells xenografted in Harlan nude mouse assessed as tumor growth inhibition at 50 mg/kg, po administered twice daily for 16 days and measured 4 hrs post last dose; assay type: functional; conditions: MV4-11, po, read-out: TGI; outline: as §3
[24] = Intrinsic clearance in human liver microsomes; assay type: ADME, Microsome; conditions: read-out: CLH
[25] = Intrinsic clearance in mouse liver microsomes; assay type: ADME, Microsome; conditions: read-out: CLH
[26] = Toxicity in mouse assessed as drug tolerability administered as single dose; conditions: in vivo
Outline: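 Mice received a single oral (PO) dose of 5 mg/kg and were watched for acute toxicity to judge tolerability. Female Balb/c nude mice were used for the fluorobenzoxazole analogues. Tolerability was expressed as whether the single dose was tolerated or as a maximum tolerated dose.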

remaining at 0.5 h [1] [%] | IC50 (Fatty acid synthase [2]) [nM] | IC50 (Fatty acid synthase [3]) [nM] | solubility kinetic [4] [µM] | IC50 (PC-3) [nM] | Structure (SMILES) | further results
69 | 310 | 4960 | 67 (≈ 27 µg/mL) | – | O=C(c1ccc(-c2ccc(F)cc2Cl)cc1)N1CCN(C(=O)C2(O)CC2)CC1 | –
95 | 350 | – | – | – | O=C(c1ccc(-c2ccccc2)cc1)N1CCN(C(=O)C2(O)CC2)CC1 | –
– | 1140 | – | – | – | O=C(c1ccc(-c2ccccc2)cc1)N1CCN(C(=O)C2CCCO2)CC1 (racemic) | IC50 [5]: 1800 nM; IC50 [6]: > 50000 nM; IC50 [7]: > 50000 nM; IC50 [8]: > 50000 nM
93 | 192 | 61 | 30 (≈ 12.3 µg/mL) | 52 | O=C(c1ccc(-c2nc3cc(F)ccc3o2)cc1)N1CCN(C(=O)C2(O)CC2)CC1 | Activity [9]: Toxic
66 | 110 | 158 | 43 (≈ 17.3 µg/mL) | 138 | O=C(c1ccc(-c2cc(Cl)ccc2F)cc1)N1CCN(C(=O)C2(O)CC2)CC1 | –
92 | 110 | 336 | 33 (≈ 13.3 µg/mL) | 146 | O=C(c1ccc(-c2ccc(Cl)cc2F)cc1)N1CCN(C(=O)C2(O)CC2)CC1 | remaining at 1 h [10]: 84%; remaining at 1 h [11]: 70%; AUC [12]: 47.6 µM·h
100 | 213 | 90 | 39 (≈ 16 µg/mL) | 47 | O=C(c1ccc(-c2nc3ccc(F)cc3o2)cc1)N1CCN(C(=O)C2(O)CC2)CC1 | IC50 (MV4-11 [13]): 26 nM; Tmax [14]: 2 h; Cmax [15]: 8.4 µM; AUC(0-t) at 8 h [16]: 46 µM·h; bioavailability [17]: 95%; Tmax [18]: 3 h; Cmax [19]: 33 µM; AUC(0-t) at 24 h [20]: 440 µM·h; bioavailability [21]: 84%; inhibition (Mus musculus): Dose-dependent effect; inhibition in vivo at 25 mg/kg (MV4-11 [22]): 32%; inhibition in vivo at 50 mg/kg (MV4-11 [23]): 50%; remaining at 1 h [10]: 97%; remaining at 1 h [11]: 83%; AUC [12]: 46 µM·h; Activity [9]: Non-Toxic
84 | 57 | 67 | 18 (≈ 7.33 µg/mL) | 214 | O=C(c1ccc(-c2nc3ccccc3s2)cc1)N1CCN(C(=O)C2(O)CC2)CC1 | –
86 | 10 | 12 | 82 (≈ 32.9 µg/mL) | – | O=C(c1ccc(-c2cnc3ccccc3c2)cc1)N1CCN(C(=O)C2(O)CC2)CC1 | –
– | > 50000 | – | – | – | O=C(c1ccc(-c2ccccc2)cc1)N1CCN(C(=O)C2(O)CCCC2)CC1 | –
89 | 26 | – | 79 (≈ 32 µg/mL) | 12 | Cn1ncc2ccc(-c3ccc(C(=O)N4CCN(C(=O)C5(O)CC5)CC4)cc3)cc21 | remaining at 1 h [10]: 77%; remaining at 1 h [11]: 75%; AUC [12]: 9.8 µM·h
81 | 12 | 19 | 3 (≈ 1.21 µg/mL) | – | Cn1ccc2cc(-c3ccc(C(=O)N4CCN(C(=O)C5(O)CC5)CC4)cc3)ccc21 | –
85 | 1800 | – | – | – | O=C(c1ccc(-c2ccccc2)cc1)N1CCN(C(=O)C2(O)CCC2)CC1 | –
– | 3100 | – | – | – | COc1ccc(-c2ccc(C(=O)N3CCN(C(=O)C4(O)CC4)CC3)cc2)c(Cl)c1 | –
92 | 97 | 104 | 7 (≈ 2.98 µg/mL) | 29 | O=C(c1ccc(-c2nc3ccc(Cl)cc3o2)cc1)N1CCN(C(=O)C2(O)CC2)CC1 | –
– | > 50000 | – | – | – | O=C(c1ccc(-c2ccccc2)cc1)N1CCN(C(=O)C2CCCC2)CC1 | –
99 | 35000 | – | – | – | CC(C)(O)C(=O)N1CCN(C(=O)c2ccc(-c3ccccc3)cc2)CC1 | –
83 | 33 | 70 | 0.3 (≈ 0.121 µg/mL) | 25 | Cn1c(-c2ccc(C(=O)N3CCN(C(=O)C4(O)CC4)CC3)cc2)cc2ccccc21 | –
55 | 16 | 18 | 60 (≈ 23.4 µg/mL) | 4 | O=C(c1ccc(-c2ccc3[nH]ccc3c2)cc1)N1CCN(C(=O)C2(O)CC2)CC1 | –
79 | 32 | 101 | 71 (≈ 28.5 µg/mL) | 2 | O=C(c1ccc(-c2ccc3ccccc3n2)cc1)N1CCN(C(=O)C2(O)CC2)CC1 | –
65 | ≥ 50000 | – | – | – | O=C(c1ccc(-c2ccccc2)cc1)N1CCN(C(=O)[C@@H]2CCCO2)CC1 | –
89 | > 5000 | > 125000 | 95 (≈ 38.2 µg/mL) | – | O=C(c1ccc(-c2cnc3cccnc3c2)cc1)N1CCN(C(=O)C2(O)CC2)CC1 | –
45 | 13 | 11 | 77 (≈ 30.9 µg/mL) | 13 | O=C(c1ccc(-c2ccc3cnccc3c2)cc1)N1CCN(C(=O)C2(O)CC2)CC1 | remaining at 1 h [10]: 1%; remaining at 1 h [11]: 0%; AUC [12]: 0.1 µM·h
60 | 142 | 257 | 92 (≈ 36 µg/mL) | 142 | O=C(c1ccc(-c2ccc3ocnc3c2)cc1)N1CCN(C(=O)C2(O)CC2)CC1 | –
88 | 32 | 11 | 95 (≈ 38.7 µg/mL) | 17 | O=C(c1ccc(-c2ccc3scnc3c2)cc1)N1CCN(C(=O)C2(O)CC2)CC1 | –
85 | 69 | 136 | 6 (≈ 2.56 µg/mL) | 49 | O=C(c1ccc(-c2nc3cc(Cl)ccc3o2)cc1)N1CCN(C(=O)C2(O)CC2)CC1 | –
100 | 1100 | – | – | – | O=C(c1ccc(-c2ccccc2)cc1)N1CCN(C(=O)[C@H]2CCCO2)CC1 | –

Structure (SMILES) | remaining at 0.5 h [1] [%] | IC50 (Fatty acid synthase [2]) [nM] | IC50 (Fatty acid synthase [3]) [nM] | solubility kinetic [4] [µM] | IC50 (PC-3) [nM] | further results
O=C(c1ccc(-c2nc3ccccc3o2)cc1)N1CCN(C(=O)C2(O)CC2)CC1 | 109 | 54 | 101 | 83 (≈ 32.5 µg/mL) | 15 | AUC [12]: 28.7 µM·h; microsomal CLint [24]: 7 µL/min/mg; microsomal CLint [25]: 7 µL/min/mg; MTD [26]: < 5 mg/kg
